# pIC50: −log10 of the molar value. “Also recorded” adds a separate entry of the source. Like-named read-outs stand apart in the source and are kept apart here.
# Assays:
# [1] = MIC broth double-dilution assay with the inoculum size of the time-kill assays; type: cell-based; conditions: inoculum 1×10^6 CFU/mL
# HEK-293 = experiment: mammalian cytotoxicity; type: cell-based; conditions: for cytotoxicity (significant = >20% cell death): up until 10 μg/mL, HEK-293; for difference between cytotoxic concentration and MIC values: HEK-293 vs MRSA strains, depending on the strain
# [2] = system: S. aureus ATCC 6538 (strain A); conditions: 2 μg/mL; cited from earlier work
# [3] = system: S. epidermidis ATCC 35984 (strain AC); experiment: membrane disruption, propidium iodide staining; type: cell-based; conditions: 1× and 4× MIC
# Outline: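 Membrane integrity was assessed by propidium iodide uptake, with red-stained cells scored as membrane-compromised. […] Controls: untreated and aminoglycoside-treated cells (negative), and a tobramycin derivative carrying a C14 linear alkyl thioether at the 6″-position (positive).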
# [4] = system: S. epidermidis ATCC 35984 (strain AC); experiment: ROS production, DCFH-DA staining; type: cell-based; conditions: 1× and 4× MIC, 1 h at 37 °C
# Outline: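 Untreated cells served as negative control and 1 mM H2O2 as positive control. Cells were then stained with DCFH-DA (40 μg/mL) and examined by fluorescence microscopy.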
# S. aureus strains = experiment: MIC over the panel of S. aureus strains; type: cell-based
# [5] = system: murine red blood cells (mRBCs); experiment: hemolytic assay; type: cell-based, mouse; conditions: compared to ebselen / among ebsulfur analogues tested
# E. faecium BM4105-RF = experiment: MIC, broth double dilution; type: cell-based; conditions: Enterococcus faecium, BM4105RF, strain AF = E. faecium BM4105-RF
# MRSA S22 (strain W) = experiment: time-kill assay; type: cell-based, S. aureus; conditions: 4× MIC, over 24 h
# S. aureus ATCC 25923 = experiment: MIC, broth double dilution; type: cell-based; conditions: Staphylococcus aureus, ATCC25923, strain B = S. aureus ATCC 25923
# MRSA NRS77 = experiment: MIC, broth double dilution; type: cell-based, S. aureus; conditions: Staphylococcus aureus, MRSA|NRS77, strain T = MRSA NRS77
# [6] = solubility in liquid Mueller-Hinton medium; type: physicochemical
# [7] = system: S. aureus ATCC 6538 (strain A); experiment: reduction of established biofilm; type: cell-based; conditions: 1× to […] MIC tested, concentration not given
# NorA, efflux pump = conditions: NorA inhibitor; cited from earlier work
Compound,MIC values with time-kill inoculum size compared with standard MIC [1],cytotoxicity (significant = >20% cell death) (HEK-293),membrane disruption (PI uptake) [3],ROS production (DCFH-DA) [4],MIC (E. faecium BM4105-RF),further results
"O=c1c2ccccc2[se]n1-c1ccccc1 [Ebselen, 2-phenyl-1,2-benzisoselenazol-3(2H)-one, reference compound]",remained identical,very similar,no sign of membrane disruption,led to production of ROS,,biofilm reduction [2]: approximately 60%
CC(C)c1ccc(-n2sc3ccccc3c2=O)cc1 [2e],,did not display any significant cytotoxicity,,,,difference between cytotoxic concentration and MIC values (HEK-293): up to 40 fold; improvement in MIC values when compared to the parent compound 2a (S. aureus strains): up to 16 fold
CC(C)c1cccc(-n2sc3ccccc3c2=O)c1 [2h],remained identical,did not display any significant cytotoxicity,,,2 to 7.8 µg/mL,"hemolytic activity, comparison [5]: less hemolytic when compared to ebselen; also recorded: least hemolytic; difference between cytotoxic concentration and MIC values (HEK-293): up to 40 fold; improvement in MIC values when compared to the parent compound 2a (S. aureus strains): up to 16 fold"
CCCCCCn1sc2ccccc2c1=O [3b],,,no sign of membrane disruption,led to production of ROS,,reduction of bacterial load (MRSA S22 (strain W)): 1.5 orders of magnitude
"O=c1c2ccccc2sn1-c1ccccc1 [2a, 2-phenyl-1,2-benzisothiazol-3(2H)-one]",,,no sign of membrane disruption,led to production of ROS,2 to 7.8 µg/mL,reduction of bacterial load (MRSA S22 (strain W)): 1.5 orders of magnitude
O=c1c2ccccc2sn1-c1cccc(Br)c1 [2g],remained identical,,,,,
O=c1c2ccccc2sn1-c1cccc2ccccc12 [2l],,did not display any significant cytotoxicity,,,,
COc1cc(OC)cc(-n2sc3ccccc3c2=O)c1 [2k],,,,,2 to 7.8 µg/mL,
"NCC[C@H](O)C(=O)N[C@@H]1C[C@H](N)[C@@H](O[C@H]2O[C@H](CN)[C@@H](O)[C@H](O)[C@H]2O)[C@H](O)[C@H]1O[C@H]1O[C@H](CO)[C@@H](O)[C@H](N)[C@H]1O [AMK, amikacin, reference compound]",remained identical,,,,≥ 125 µg/mL,MIC (S. aureus ATCC 25923): ≤ 0.5 µg/mL; MIC (MRSA NRS77): ≤ 0.5 µg/mL
O=c1c2ccccc2sn1-c1ccccn1 [2m],,,,,,solubility [6]: soluble enough for biological testing
CCCCCCCCn1sc2ccccc2c1=O [3c],,,no sign of membrane disruption,led to production of ROS,,"reduction of bacterial load (MRSA S22 (strain W)): 1.5 orders of magnitude; hemolytic activity, comparison [5]: less hemolytic when compared to ebselen; biofilm reduction [7]: low to no biofilm reduction"
O=[N+]([O-])c1ccc2[nH]c(-c3ccccc3)cc2c1 [5-nitro-2-phenyl-(1H)-indole],,,,,,"pIC50 (NorA, efflux pump): > 5.30"
